Assay results from ChEMBL document CHEMBL1140759, “Synthesis, anti-Toxoplasma gondii and antimicrobial activities of benzaldehyde 4-phenyl-3-thiosemicarbazones and 2-[(phenylmethylene)hydrazono]-4-oxo-3-phenyl-5-thiazolidineacetic acids” (Bioorg Med Chem, 2008).
In brackets after ≈: the same amount, converted by molar mass.

Experiments:
Enterococcus faecalis = test: Antimicrobial activity against Streptococcus faecalis at 300 ug/disc; format: functional; details: read-out: IZ
Summary of the method: (§1)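 Disc diffusion on agar plates inoculated with a standardized microbial suspension, with paper discs carrying known compound amounts. DMSO-only discs served as negative controls, and chloramphenicol, rifampicin (bacteria) or nistatin (fungi) as references. The read-out is the mean inhibition zone diameter in mm. Each run was done three times and repeated if results differed.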

Toxoplasma gondii [1] = test: Inhibition of intracellular parasite Toxoplasma gondii; format: functional, organism-based
Summary of the method: (§2)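 Infected Vero cultures were exposed to compound at 0.01–30 mM for 24 h, in triplicate per assay. IC50 for infected cells and intracellular parasites was derived by non-linear regression, using trypan blue exclusion.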

Saccharomyces cerevisiae = test: Antimicrobial activity against Saccharomyces cerevisiae at 300 ug/disc; format: functional; details: read-out: IZ; summary of the method: as §1
Klebsiella pneumoniae = test: Antimicrobial activity against Klebsiella pneumoniae at 300 ug/disc; format: functional; details: read-out: IZ; summary of the method: as §1
Toxoplasma gondii [2] = test: Antiparasitic activity against Toxoplasma gondii infected african green monkey Vero cells at 2 mM assessed as infected cells; format: functional
Summary of the method: (§3)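 Vero cells were infected with RH-strain tachyzoites (5:1 parasite:cell) for 1 h, washed with PBS, and grown 24 h at 37 °C in medium 199 with 5% FCS. Compound was then added for 24 h. Cells were fixed with Bouin's, stained with Giemsa, and at least 400 cells were counted by light microscopy for the percentage infected. Hydroxyurea and sulfadiazine served as references.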

Escherichia coli = test: Antimicrobial activity against Escherichia coli at 300 ug/disc; format: functional; details: read-out: IZ; summary of the method: as §1
[3] = test system: Mycolicibacterium smegmatis; test: Antimicrobial activity against Mycobacterium smegmatis at 300 ug/disc; format: functional; details: read-out: IZ; summary of the method: as §1
Candida [4] = test: Antimicrobial activity against Candida sp. IMUR4249 at 300 ug/disc; format: functional; details: read-out: IZ; summary of the method: as §1
Toxoplasma gondii [5] = test: Inhibition of Toxoplasma gondii infected in african green monkey Vero cells; format: functional, organism-based; summary of the method: as §2
Staphylococcus aureus = test: Antimicrobial activity against Staphylococcus aureus at 300 ug/disc; format: functional; details: read-out: IZ; summary of the method: as §1
Toxoplasma gondii [6] = test: Antiparasitic activity against Toxoplasma gondii infected african green monkey Vero cells at 8 mM assessed as infected cells; format: functional; summary of the method: as §3
Micrococcus luteus = test: Antimicrobial activity against Micrococcus luteus at 300 ug/disc; format: functional; details: read-out: IZ; summary of the method: as §1
Toxoplasma gondii [7] = test: Antiparasitic activity against Toxoplasma gondii infected african green monkey Vero cells at 5 mM assessed as infected cells; format: functional; summary of the method: as §3
Toxoplasma gondii [8] = test: Antiparasitic activity against Toxoplasma gondii infected african green monkey Vero cells at 0.1 mM assessed as infected cells; format: functional; summary of the method: as §3
Toxoplasma gondii [9] = test: Antiparasitic activity against Toxoplasma gondii infected african green monkey Vero cells at 20 mM assessed as infected cells; format: functional; summary of the method: as §3
Mycolicibacterium phlei = test: Antimicrobial activity against Mycobacterium phlei at 300 ug/disc; format: functional; details: read-out: IZ; summary of the method: as §1
Candida [10] = test: Antimicrobial activity against Candida sp. IMUR1224 at 300 ug/disc; format: functional; details: read-out: IZ; summary of the method: as §1
[11] = test system: Mycobacterium tuberculosis; test: Antimicrobial activity against Mycobacterium tuberculosis at 300 ug/disc; format: functional; details: read-out: IZ
Summary of the method: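 Agar disc diffusion: paper discs loaded with compound placed on agar plates seeded with a standardised microbial suspension. DMSO-only discs served as negative control. Chloramphenicol and rifampicin (bacteria) or nistatin (fungi) gave reference zones. Read-out was mean zone of inhibition diameter (mm). Each experiment was run three times and repeated if results differed.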

Candida albicans = test: Antimicrobial activity against Candida albicans at 300 ug/disc; format: functional; details: read-out: IZ; summary of the method: as §1
Bacillus subtilis = test: Antimicrobial activity against Bacillus subtilis at 300 ug/disc; format: functional; details: read-out: IZ; summary of the method: as §1
Vero = test: Inhibition of uninfected african green monkey Vero cells; format: cell-based; details: Chlorocebus sabaeus
Candida [12] = test: Antimicrobial activity against Candida sp. IMUR720 at 300 ug/disc; format: functional; details: read-out: IZ; summary of the method: as §1
Candida [13] = test: Antimicrobial activity against Candida sp. IMUR4249; format: functional
Summary of the method: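 Tube dilution MIC, run on compounds with a disc-diffusion zone of at least 18 mm. The DMSO stock (1 mg/mL) was serially diluted to 10–220 µg/mL final in medium, and strains were inoculated at 10^8/mL. Media were tryptic soy or nutrient agar for bacteria and Sabouraud liquid for fungi, incubated 24–48 h at 37 °C (bacteria) or 30 °C (fungi). MIC is the lowest concentration giving clear tubes.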

Row | Compound | zone of inhibition at 300 µg/disc (Enterococcus faecalis) [mm] | IC50 (Toxoplasma gondii [1]) [mM] | zone of inhibition at 300 µg/disc (Saccharomyces cerevisiae) [mm] | zone of inhibition at 300 µg/disc (Klebsiella pneumoniae) [mm] | Activity (Toxoplasma gondii [2]) [%] | zone of inhibition at 300 µg/disc (Escherichia coli) [mm] | zone of inhibition at 300 µg/disc [3] [mm] | zone of inhibition at 300 µg/disc (Candida [4]) [mm] | IC50 (Toxoplasma gondii [5]) [mM] | zone of inhibition at 300 µg/disc (Staphylococcus aureus) [mm] | Activity (Toxoplasma gondii [6]) [%] | zone of inhibition at 300 µg/disc (Micrococcus luteus) [mm] | Activity (Toxoplasma gondii [7]) [%] | Activity (Toxoplasma gondii [8]) [%] | Activity (Toxoplasma gondii [9]) [%] | zone of inhibition at 300 µg/disc (Mycolicibacterium phlei) [mm] | zone of inhibition at 300 µg/disc (Candida [10]) [mm] | zone of inhibition at 300 µg/disc [11] [mm] | zone of inhibition at 300 µg/disc (Candida albicans) [mm] | zone of inhibition at 300 µg/disc (Bacillus subtilis) [mm] | other results
1 | COc1cc(/C=N/N=C2\SC(CC(=O)O)C(=O)N2c2ccccc2)cc(OC)c1OC (stereo not drawn) | < 7 | 0.5 | < 7 | < 7 | 14.33 | < 7 | < 7 | 15 | 1 | < 7 | 7.2 | 25 | 15.63 | 55.57 | 0 | < 7 | < 7 | < 7 | 10 | 19 | IC50 (Vero): 2 mM; zone of inhibition at 300 µg/disc (Candida [12]): < 7 mm
2 | O=C(O)CC1S/C(=N\N=C\c2ccc(F)cc2)N(c2ccccc2)C1=O (stereo not drawn) | 16 | 0.05 | < 7 | < 7 | 10.2 | < 7 | 12 | 22 | 0.05 | < 7 | 0 | 15 | 0 | 21.7 | 0 | 7 | < 7 | 14 | 8 | 14 | IC50 (Vero): 2 mM; zone of inhibition at 300 µg/disc (Candida [12]): < 7 mm; MFC (Candida [13]): 70 µg/mL (≈ 188 µM); MIC (Candida [13]): 80 µg/mL (≈ 215 µM)
3 | O=C(O)CC1S/C(=N\N=C\c2ccc(Cl)cc2)N(c2ccccc2)C1=O (stereo not drawn) | 15 | 0.5 | < 7 | < 7 | 35.3 | < 7 | 15 | 20 | 1.5 | < 7 | 0 | 21 | 0 | 68.15 | 0 | 12 | < 7 | 17 | 8 | 13 | IC50 (Vero): 2 mM; zone of inhibition at 300 µg/disc (Candida [12]): < 7 mm; MFC (Candida [13]): 140 µg/mL (≈ 361 µM); MIC (Candida [13]): 150 µg/mL (≈ 387 µM)
4 | O=C(O)CC1S/C(=N\N=C\c2ccccc2F)N(c2ccccc2)C1=O (stereo not drawn) | 16 | 1 | < 7 | < 7 | 16.14 | < 7 | 13 | 20 | 2 | < 7 | 0 | 25 | 0 | 70.79 | 0 | 7 | < 7 | 14 | 7 | 15 | IC50 (Vero): 2 mM; zone of inhibition at 300 µg/disc (Candida [12]): < 7 mm; MFC (Candida [13]): 70 µg/mL (≈ 188 µM); MIC (Candida [13]): 80 µg/mL (≈ 215 µM)
5 | O=C(O)CC1S/C(=N\N=C\c2ccccc2)N(c2ccccc2)C1=O (stereo not drawn) | 12 | 1 | < 7 | < 7 | 48.5 | < 7 | 9 | < 7 | 4 | < 7 | 0 | 20 | 14.6 | 69.7 | 0 | 7 | < 7 | 14 | 8 | 15 | IC50 (Vero): 5 mM; zone of inhibition at 300 µg/disc (Candida [12]): < 7 mm
6 | COc1cccc(/C=N/N=C2\SC(CC(=O)O)C(=O)N2c2ccccc2)c1 (stereo not drawn) | 11 | 0.1 | < 7 | < 7 | 28.71 | < 7 | < 7 | 18 | 3 | 14 | 4.16 | 22 | 7.3 | 34.16 | 0 | < 7 | < 7 | < 7 | < 7 | 9 | IC50 (Vero): 5 mM; zone of inhibition at 300 µg/disc (Candida [12]): < 7 mm; MFC (Candida [13]): 70 µg/mL (≈ 183 µM); MIC (Candida [13]): 80 µg/mL (≈ 209 µM)
7 | CN(C)c1ccc(/C=N/N=C2\SC(CC(=O)O)C(=O)N2c2ccccc2)cc1 (stereo not drawn) | < 7 | 0.05 | < 7 | < 7 | 0 | < 7 | < 7 | 16 | 0.05 | < 7 | 0 | 10 | 0 | 50.58 | 0 | < 7 | < 7 | < 7 | < 7 | < 7 | IC50 (Vero): 1 mM; zone of inhibition at 300 µg/disc (Candida [12]): < 7 mm
8 | COc1ccc(/C=N/N=C2\SC(CC(=O)O)C(=O)N2c2ccccc2)c(OC)c1 (stereo not drawn) | < 7 | 0.5 | 12 | < 7 | 39.5 | < 7 | < 7 | 20 | 2 | < 7 | 0 | 15 | 0 | 66.36 | 0 | < 7 | < 7 | < 7 | 13 | < 7 | IC50 (Vero): 5 mM; zone of inhibition at 300 µg/disc (Candida [12]): < 7 mm; MFC (Candida [13]): 70 µg/mL (≈ 169 µM); MIC (Candida [13]): 80 µg/mL (≈ 193 µM)
9 | Cc1cccc(/C=N/N=C2\SC(CC(=O)O)C(=O)N2c2ccccc2)c1 (stereo not drawn) | 11 | 0.5 | < 7 | < 7 | 15.54 | < 7 | < 7 | < 7 | 1 | < 7 | 10.13 | 22 | 16.19 | 66 | 0 | < 7 | < 7 | < 7 | 9 | < 7 | IC50 (Vero): 9 mM; zone of inhibition at 300 µg/disc (Candida [12]): < 7 mm
